According to publication PMC7233462 (Cell reports, 2019):

Key:
PpKAI2-like E [1] = assay type: biochemical, Physcomitrella patens; conditions: 1 μM PpKAI2-like E, 1 mM substrate, 3 h, room temperature
PpKAI2-like C [2] = target: T1, PpKAI2-like C (Physcomitrium patens, UniProt A9SKF7); experiment: Differential scanning fluorimetry; assay type: binding, Physcomitrella patens
PpKAI2-like C [3] = target: T1, PpKAI2-like C; assay type: biochemical, Physcomitrella patens; conditions: 1 μM PpKAI2-like C, 1 mM substrate, 3 h, room temperature
PpKAI2-like E [4] = experiment: Differential scanning fluorimetry; assay type: binding, Physcomitrella patens
PpKAI2-like E [5] = experiment: Mass spectrometry of protein for D ring modification; assay type: biochemical, Physcomitrella patens; conditions: PpKAI2-like E incubated with ligand
PpKAI2-like D [6] = assay type: biochemical, Physcomitrella patens; conditions: 1 μM PpKAI2-like D, 1 mM substrate, 3 h, room temperature
PpKAI2-like D [7] = experiment: Mass spectrometry of protein for D ring modification; assay type: biochemical, Physcomitrella patens; conditions: PpKAI2-like D incubated with ligand
PpKAI2-like C [8] = target: T1, PpKAI2-like C; experiment: as above; assay type: biochemical, Physcomitrella patens; conditions: PpKAI2-like C incubated with ligand
PpKAI2-like D [9] = experiment: Differential scanning fluorimetry; assay type: binding, Physcomitrella patens
DAD2 = conditions: Petunia paralog DAD2; ref Hamiaux et al., 2012; cited from earlier work
D14 = conditions: Arabidopsis D14; ref Zhao et al., 2013; cited from earlier work
PpKAI2-like H [10] = target: T2, PpKAI2-like H (Physcomitrium patens, UniProt A9SG07); experiment: Differential scanning fluorimetry; assay type: binding, Physcomitrella patens; conditions: PpKAI2-like H wild-type
[11] = system: PpKAI2-like E SDIDSM166TDIHDE; experiment: Differential scanning fluorimetry; assay type: binding, Physcomitrella patens; conditions: loop-swap PpKAI2-like E SDIDSM166TDIHDE
[12] = system: PpKAI2-like H TDIHDE167SDIDSM; experiment: Differential scanning fluorimetry; assay type: binding, Physcomitrella patens; conditions: loop-swap PpKAI2-like H TDIHDE167SDIDSM
PpKAI2-like E S166A = target: T3, PpKAI2-like E S166A (Physcomitrium patens, UniProt A9ST85, S166A); experiment: Isothermal titration calorimetry of; assay type: binding, Physcomitrella patens
T3 sequence (A9ST85 1-270 S166A): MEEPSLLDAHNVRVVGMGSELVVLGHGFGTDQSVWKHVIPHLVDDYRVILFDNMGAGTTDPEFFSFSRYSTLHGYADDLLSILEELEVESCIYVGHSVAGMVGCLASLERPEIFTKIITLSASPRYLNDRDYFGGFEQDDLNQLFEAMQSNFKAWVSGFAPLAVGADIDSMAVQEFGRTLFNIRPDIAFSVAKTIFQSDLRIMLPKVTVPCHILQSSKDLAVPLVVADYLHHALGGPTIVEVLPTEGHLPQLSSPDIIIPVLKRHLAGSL
How it was run: (§1)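 GST-fused protein (wild-type or point mutant) was expressed in E. coli BL21-CodonPlus-RIL, HRV3-cleaved on glutathione resin, then size-excluded in 20 mM Tris-HCl, 30 mM NaCl, 1 mM TCEP, pH 7.7. Protein at 1800 μM was titrated into 40 μM racemic GR24 over 20 injections spaced 240 s apart. Data were fitted to a one-site binding model.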

[13] = target: PpKAI2-like E S166D S170D; experiment: Isothermal titration calorimetry of; assay type: binding, Physcomitrella patens; conditions: ITC
How it was run: as §1

PpKAI2-like D [14] = experiment: Fluorescence-based equilibrium microdialysis, KAR1 binding; parameters: species or system Physcomitrella patens
PpKAI2-like K = experiment: as above; parameters: species or system Physcomitrella patens
[15] = system: Physcomitrella caulonema growth; conditions: ref Hoffmann et al., 2014; cited from earlier work
[16] = system: PpKAI2-like H TDIHDE167SDIDSM; experiment: Fluorescence-based equilibrium microdialysis, KAR1 binding; parameters: species or system Physcomitrella patens; conditions: loop-swap PpKAI2-like H TDIHDE167SDIDSM
PpKAI2-like H [17] = target: T2, PpKAI2-like H; experiment: as above; parameters: species or system Physcomitrella patens
PpKAI2-like E [18] = experiment: as above; parameters: species or system Physcomitrella patens
AtKAI2 = conditions: read-out: published affinity, ref Guo et al., 2013; cited from earlier work
PpKAI2-like B = experiment: Fluorescence-based equilibrium microdialysis, KAR1 binding; parameters: species or system Physcomitrella patens
[19] = system: PpKAI2-like E SDIDSM166TDIHDE; experiment: as above; parameters: species or system Physcomitrella patens; conditions: loop-swap PpKAI2-like E SDIDSM166TDIHDE
PpKAI2-like C [20] = target: T1, PpKAI2-like C; experiment: as above; parameters: species or system Physcomitrella patens
PpKAI2-like L = experiment: as above; parameters: species or system Physcomitrella patens

(+)-5-deoxystrigol
degradation of intact substrate mass (PpKAI2-like E [1]): did not observe any effect | change of protein melting point (DSF) (PpKAI2-like C [2]): unable to detect a change in melting points | degradation of intact substrate mass (PpKAI2-like C [3]): did not observe any effect | change of protein melting point (DSF) (PpKAI2-like E [4]): unable to detect a change in melting points | D ring modification of active site histidine (PpKAI2-like E [5]): unable to detect the modification | degradation of intact substrate mass (PpKAI2-like D [6]): did not observe any effect | D ring modification of active site histidine (PpKAI2-like D [7]): unable to detect the modification | D ring modification of active site histidine (PpKAI2-like C [8]): unable to detect the modification | change of protein melting point (DSF) (PpKAI2-like D [9]): unable to detect a change in melting points

CC1=CC(O/C=C2/C(=O)OC3c4ccccc4CC23)OC1=O (racemic) [(±)-GR24]
turnover rate (DAD2): 3 (±)-GR24 molecules/hr | turnover rate (D14): 1 (±)-GR24 molecule/3 min | change of protein melting point (DSF) (PpKAI2-like C [2]): destabilization | binding / interaction (DSF) (PpKAI2-like H [10]): no binding observed | change of protein melting point (DSF) (PpKAI2-like E [4]): strongest shift of the protein melting point | affinity (DSF) [11]: reduced compared to wild-type | affinity (DSF) [12]: weak affinity | Kd (PpKAI2-like E S166A): 81 µM | binding of (±)-GR24 [13]: unable to detect binding | change of protein melting point (DSF) (PpKAI2-like D [9]): destabilization

(−)-5-deoxystrigol
degradation of intact substrate mass (PpKAI2-like E [1]): loss of intact (−)-5-deoxystrigol mass | change of protein melting point (DSF) (PpKAI2-like C [2]): absolute preference | binding / interaction (DSF) (PpKAI2-like H [10]): no binding observed | degradation of intact substrate mass (PpKAI2-like C [3]): loss of intact (−)-5-deoxystrigol mass | change of protein melting point (DSF) (PpKAI2-like E [4]): absolute preference | affinity (DSF) [11]: reduced compared to wild-type | D ring modification of active site histidine (PpKAI2-like E [5]): 96 Da mass of the D ring to be attached to the active site histidines | degradation of intact substrate mass (PpKAI2-like D [6]): loss of intact (−)-5-deoxystrigol mass | D ring modification of active site histidine (PpKAI2-like D [7]): 96 Da mass of the D ring to be attached to the active site histidines | affinity (DSF) [12]: weak affinity | D ring modification of active site histidine (PpKAI2-like C [8]): 96 Da mass of the D ring to be attached to the active site histidines | change of protein melting point (DSF) (PpKAI2-like D [9]): absolute preference

(−)-4-deoxyorobanchol
change of protein melting point (DSF) (PpKAI2-like C [2]): unable to detect a change in melting points | change of protein melting point (DSF) (PpKAI2-like E [4]): unable to detect a change in melting points | change of protein melting point (DSF) (PpKAI2-like D [9]): unable to detect a change in melting points

CC1=CC(O/C=C(C)\C=C\C2=C(C)CCCC2(C)C)OC1=O (racemic) [rac-carlactone]
change of protein melting point (DSF) (PpKAI2-like C [2]): unable to detect any interaction | binding / interaction (DSF) (PpKAI2-like H [10]): unable to detect any interaction | change of protein melting point (DSF) (PpKAI2-like E [4]): unable to detect any interaction | change of protein melting point (DSF) (PpKAI2-like D [9]): unable to detect any interaction

Cc1c2ccocc-2oc1=O [KAR1]
KAR1 binding (PpKAI2-like D [14]): unable to detect KAR1 binding | Kd (PpKAI2-like K): 7.7 µM | effect on Physcomitrella caulonema growth [15]: not found any effect | KAR1 binding [16]: lost KAR1 binding ability | Kd (PpKAI2-like H [17]): 6.7 µM | KAR1 binding (PpKAI2-like E [18]): unable to detect KAR1 binding | Kd (AtKAI2): 9 µM | KAR1 binding (PpKAI2-like B): do not bind | KAR1 binding [19]: weak binding | KAR1 binding (PpKAI2-like C [20]): unable to detect KAR1 binding | Kd (PpKAI2-like L): 5.2 µM

(+)-4-deoxyorobanchol
change of protein melting point (DSF) (PpKAI2-like C [2]): unable to detect a change in melting points | change of protein melting point (DSF) (PpKAI2-like E [4]): unable to detect a change in melting points | change of protein melting point (DSF) (PpKAI2-like D [9]): unable to detect a change in melting points
